From ChEMBL document CHEMBL2424601, “Synthetic chondramide A analogues stabilize filamentous actin and block invasion by Toxoplasma gondii” (J Nat Prod, 2013) come the findings set out here.

The test system of data set [1] is Toxoplasma gondii. The data set is described as follows: Antiparasitic activity against Toxoplasma gondii expressing beta-galactosidase infected in HFF assessed as parasite growth inhibition after 72 hrs. It is filed as functional, organism-based. The procedure, abridged: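 β-gal-expressing parasites preincubated 30 min with compound dilutions in DMEM/10% FBS/gentamicin containing 0.2% DMSO, then inoculated at 500/well onto confluent HFF monolayers and cultured continuously; 72 h at 37 °C, 5% CO2. Lysed cells read with chlorophenol red-β-d-galactopyranoside at A570, normalized to untreated control; EC50 from variable-slope log(inhibitor)-response fit, three experiments (n = 4 replicates).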

Data set [2] deals with Actin (Toxoplasma gondii) (UniProt P53476). Put plainly: Induction of Toxoplasma gondii N-terminally his-tagged recombinant actin polymerization at 2 uM after 1 hr using phalloidin staining by fluorescence microscopic analysis. The procedure, abridged: (§1)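 His-tagged TgACTI from baculovirus, Ni-NTA purified, cleared at 100000g; 5 μM actin in F-buffer (50 mM KCl, 2 mM MgCl2, 1 mM ATP) with compound plus Alexa 488 phalloidin 1.2 U/μL, 1 h; filaments imaged by fluorescence microscopy (63× oil); lengths averaged over three filaments per point.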
Chain of Actin (Toxoplasma gondii) (P53476 whole entry): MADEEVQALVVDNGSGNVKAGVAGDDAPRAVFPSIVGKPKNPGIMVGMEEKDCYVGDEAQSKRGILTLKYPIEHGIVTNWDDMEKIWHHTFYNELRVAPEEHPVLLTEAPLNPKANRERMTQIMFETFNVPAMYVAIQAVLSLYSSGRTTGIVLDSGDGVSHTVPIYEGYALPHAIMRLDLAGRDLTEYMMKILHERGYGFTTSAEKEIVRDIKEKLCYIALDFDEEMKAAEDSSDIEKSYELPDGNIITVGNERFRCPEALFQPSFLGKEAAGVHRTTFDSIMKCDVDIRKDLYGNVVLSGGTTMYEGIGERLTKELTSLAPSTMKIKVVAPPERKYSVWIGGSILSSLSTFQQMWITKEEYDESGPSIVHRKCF

Data set [3] shares this target. Put plainly: Induction of Toxoplasma gondii N-terminally his-tagged recombinant actin polymerization after 1 hr. The procedure, abridged:
as §1

Data set [4] relates to Toxoplasma gondii. Put plainly: Antiparasitic activity against Toxoplasma gondii expressing beta-galactosidase infected in HFF assessed as parasite growth inhibition treated for 2 hrs followed by washout measured after 48 hrs after 72 hrs relative to continuous culture in presence of drug for 48 hrs. It is filed as functional. In short, it runs like this: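 β-gal-expressing T. gondii preincubated 30 min with compound dilutions in complete DMEM (10% FBS, gentamicin, 0.2% DMSO), 500 parasites/well onto confluent HFF; compound washed out after 2 h versus continuous exposure; 72 h at 37 °C, 5% CO2. Lysis, chlorophenol red-β-D-galactopyranoside, A570 normalized to untreated; variable-slope log(inhibitor)-response fit; three experiments, n = 4.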

Data set [5] has as its target Actin (Toxoplasma gondii) (UniProt P53476). Put plainly: Induction of Toxoplasma gondii N-terminally his-tagged recombinant actin polymerization at 0.25 uM after 1 hr using phalloidin staining by fluorescence microscopic analysis. The procedure, abridged: as §1
The test system of another data set is HFF. The data set is described as follows: Cytotoxicity against HFF after 72 hrs. The class given is cell-based. The note with it: human. The procedure, abridged:
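Confluent HFF monolayers given serial dilutions in complete DMEM with 0.2% DMSO for 72 h; viable cells by MTS colorimetric assay, normalized to untreated cells.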

Calls of active or inactive are those of the source. No cut-off for these calls is given here.

Take `CO[C@@H]1C(=O)O[C@H](C)[C@H](C)/C=C(\C)C[C@H](C)C(=O)N[C@@H](C)C(=O)N(C)[C@H](Cc2c[nH]c3ccccc23)C(=O)N[C@H]1c1ccc(F)cc1`: the EC50 in the data set with Toxoplasma gondii [1] was 320 nM.

In the case of `CO[C@@H]1C(=O)O[C@H](C)[C@H](C)/C=C(\C)C[C@H](C)C(=O)N[C@@H](C)C(=O)N(C)[C@H](Cc2c[nH]c3ccccc23)C(=O)N[C@H]1c1ccccc1`, the outcome in data set [2] and in data set [5] was Active. The Activity entry in data set [3] is “Dose-dependent effect”. The “fold change (FC)” value in the data set with Toxoplasma gondii [4] is recorded as 1.5. The EC50 in the data set with Toxoplasma gondii [1] is 510 nM.

Regarding `C/C1=C\[C@@H](C)[C@@H](C)OC(=O)C[C@H](c2ccc(O)cc2)NC(=O)[C@@H](Cc2c[nH]c3ccccc23)N(C)C(=O)[C@H](C)NC(=O)[C@@H](C)C1`, the concentration giving a half-maximal response (EC50) in the data set with Toxoplasma gondii [1] amounted to 480 nM. In addition, in the data set on HFF, the Activity entry is listed as “Toxic”.

With `CO[C@@H]1C(=O)O[C@H](C)[C@H](C)/C=C(\C)C[C@H](C)C(=O)N[C@@H](C)C(=O)N(C)[C@H](Cc2c[nH]c3ccccc23)C(=O)N[C@H]1c1ccc(CO)cc1`, the EC50 in the data set with Toxoplasma gondii [1] was determined as 740 nM.

Consider `CO[C@@H]1C(=O)O[C@H](C)[C@H](C)/C=C(\C)C[C@H](C)C(=O)N[C@@H](C)C(=O)N(C)[C@H](Cc2c[nH]c3ccccc23)C(=O)N[C@H]1c1ccc(C#N)cc1`, for which, in the data set on Toxoplasma gondii [1], the EC50 stood at 380 nM.

In the case of `CO[C@@H]1C(=O)O[C@H](C)[C@H](C)/C=C(\C)C[C@H](C)C(=O)N[C@@H](C)C(=O)N(C)[C@H](Cc2c[nH]c3ccccc23)C(=O)N[C@H]1c1ccc(CCO)cc1`, the EC50 with Toxoplasma gondii [1] amounted to 600 nM.

As to `CO[C@@H]1C(=O)O[C@H](C)[C@H](C)/C=C(\C)C[C@H](C)C(=O)N[C@@H](C)C(=O)N(C)[C@H](Cc2c[nH]c3ccccc23)C(=O)N[C@H]1c1ccc(C)cc1`, the EC50 in the data set on Toxoplasma gondii [1] came out at 530 nM.

On to `COc1ccc([C@@H]2NC(=O)[C@@H](Cc3c[nH]c4ccccc34)N(C)C(=O)[C@H](C)NC(=O)[C@@H](C)C/C(C)=C/[C@@H](C)[C@@H](C)OC(=O)[C@H]2OC)cc1`, for which, in the data set with Toxoplasma gondii [1], the EC50 was 690 nM.

With `CO[C@@H]1C(=O)O[C@H](C)[C@H](C)/C=C(\C)C[C@H](C)C(=O)N[C@@H](C)C(=O)N(C)[C@H](Cc2c[nH]c3ccccc23)C(=O)N[C@H]1c1ccc([N+](=O)[O-])cc1`, the EC50 in the data set with Toxoplasma gondii [1] amounted to 610 nM.

Take `CO[C@@H]1C(=O)O[C@H](C)[C@H](C)/C=C(\C)C[C@H](C)C(=O)N[C@@H](C)C(=O)N(C)[C@H](Cc2c[nH]c3ccccc23)C(=O)N[C@H]1c1ccc(-c2ccccc2)cc1`: in the data set on Toxoplasma gondii [1], the EC50 is 1340 nM.

Consider `C/C1=C\[C@H](C)C[C@H](C)OC(=O)C[C@H](c2ccc(O)cc2)NC(=O)[C@@H](Cc2c(Br)[nH]c3ccccc23)N(C)C(=O)[C@H](C)NC(=O)[C@@H](C)C1` [JASPAMIDE], for which the result in data set [3] was Active. Further, the “fold change (FC)” value in the data set on Toxoplasma gondii [4] came out at 1.5. Also, the EC50 in the data set with Toxoplasma gondii [1] was 340 nM. In the data set with HFF, the Activity result is “Toxic”.

In the case of `CO[C@@H]1C(=O)O[C@H](C)[C@H](C)/C=C(\C)C[C@H](C)C(=O)N[C@@H](C)C(=O)N(C)[C@H](Cc2c[nH]c3ccccc23)C(=O)N[C@H]1c1ccc(O)cc1`, the outcome in data set [2] and in data set [5] was Active. For the same compound, the Activity entry in data set [3] was “Dose-dependent effect”; with HFF, “Toxic”. For the same compound, in the data set on Toxoplasma gondii [1], the EC50 was determined as 560 nM.

As for `CO[C@@H]1C(=O)O[C@H](C)[C@H](C)/C=C(\C)C[C@H](C)C(=O)N[C@@H](C)C(=O)N(C)[C@H](Cc2c(Cl)[nH]c3ccccc23)C(=O)N[C@H]1c1ccc(O)cc1`, the EC50 in the data set on Toxoplasma gondii [1] came out at 220 nM. Moreover, in the data set with HFF, the Activity result is listed as “Toxic”.

Consider `CO[C@@H]1C(=O)O[C@H](C)[C@H](C)/C=C(\C)C[C@H](C)C(=O)N[C@@H](C)C(=O)N(C)[C@H](Cc2c[nH]c3ccccc23)C(=O)N[C@H]1c1ccc(N)cc1`, for which, in the data set with Toxoplasma gondii [1], the concentration for a half-maximal effect (EC50) stood at 660 nM.

Regarding `CO[C@@H]1C(=O)O[C@H](C)[C@H](C)/C=C(\C)C[C@H](C)C(=O)N[C@@H](C)C(=O)N(C)[C@H](Cc2c[nH]c3ccccc23)C(=O)N[C@H]1c1ccc(C(N)=O)cc1`, the EC50 with Toxoplasma gondii [1] is not below 45000 nM.
